In ChEMBL document CHEMBL5126632, “Balancing Affinity, Selectivity, and Cytotoxicity of Hydrazone-Based G-Quadruplex Ligands for Activation of Interferon β Genes in Cancer Cells” (J Med Chem, 2022):
Calls of active or inactive are those of the source. No cut-off for these calls is given here.

Legend:
Quadruplex DNA [1] = experiment: Displacement of thiazole orange from c-kit1 G4 quadruplex d(DNA AGGGAGGGCGCTGGGAGGAGGG) DNA (unknown origin) assessed as relative affinity by fluorescent intercalator displacement assay; type: nucleic-acid assay
Procedure, shortened: (§1)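 G4 DNA at 0.25 μM with 0.5 μM thiazole orange in 5 mM potassium phosphate pH 7.0 containing 20 mM KCl (LiCl for c-myc), 20 °C. Ligand titrated from 0.5 to 20 molar equiv with 3 min equilibration per addition. Excitation 485 nm, emission 500–650 nm. %displacement = 100 − (F/F0×100); DC50 is the concentration displacing 50% TO. Duplicate titrations.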

Quadruplex DNA [2] = experiment: Displacement of thiazole orange from c-myc G4 quadruplex d(TTAGGGTTAGGGTTAGGGTTAGGGTT) DNA (unknown origin) assessed as relative affinity by fluorescent intercalator displacement assay; type: nucleic-acid assay; procedure, shortened: as §1
Quadruplex DNA [3] = experiment: Stabilization of c-myc G4 quadruplex d(TTAGGGTTAGGGTTAGGGTTAGGGTT) DNA (unknown origin) assessed as thermal stability by measuring difference in melting temperature t1/2 by circular dichroism spectroscopy (reference value: 72 +/- 0.5 degC); type: nucleic-acid assay
MNMCA1 = experiment: Activation of IFN-beta in mouse MNMCA1 cells at 15 to 30 uM pretreated for 24 hrs followed by 48 hrs of drug recovery by ELISA; type: functional, cell-based; settings: dose 15-30 µM, time 72.0 hrs
Procedure, shortened: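 MNMCA1 cells treated 24 h with compound at 15 or 30 μM, then 48 h recovery in fresh drug-free medium. IFN-B protein measured by ELISA in collected culture supernatants.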

Quadruplex DNA [4] = experiment: Binding affinity to c-kit2 G4 quadruplex d(CGGGCGGGCGCTAGGGAGGGT) DNA (unknown origin) assessed as dissociation constant by Microscale thermophoresis analysis; type: nucleic-acid assay
Procedure, shortened: (§2)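 MST with Cy5.5-labelled G4 oligonucleotide held at 20 nM, folded in 5 mM potassium phosphate pH 7.0 with 20 mM KCl plus 0.1% Tween. Ligand in 1:2 serial dilution mixed 1:1 with DNA, 20% DMSO final. Kd taken from binding curves.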

Quadruplex DNA [5] = experiment: Stabilization of c-kit2 G4 quadruplex d(CGGGCGGGCGCTAGGGAGGGT) DNA (unknown origin) assessed as thermal stability by measuring difference in melting temperature t1/2 by circular dichroism spectroscopy (reference value: 61.5 +/- 0.5 degC); type: nucleic-acid assay
U2OS [6] = experiment: Induction of DNA damage in human U2OS cells assessed as increase in gammaH2AX phosphorylation at S139 incubated for 24 hrs by immunofluorescence microscopy; type: functional, cell-based; settings: read-out: IC50 (the source's name)
Procedure, shortened: (§3)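 U2OS cells treated 24 h. Fixed with 4% formaldehyde, permeabilized with 0.5% Triton X-100, blocked with 8% BSA, stained with anti-γH2AX (1:500) and Alexa Fluor 594 secondary, DAPI counterstain. Fluorescence microscopy signal quantified as fold over untreated.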

Quadruplex DNA [7] = experiment: Binding affinity to c-kit1 G4 quadruplex d(DNA AGGGAGGGCGCTGGGAGGAGGG) DNA (unknown origin) assessed as dissociation constant by Microscale thermophoresis analysis; type: nucleic-acid assay; procedure, shortened: as §2
Quadruplex DNA [8] = experiment: Stabilization of human Tel26 G4 quadruplex DNA assessed as thermal stability by measuring difference in melting temperature t1/2 by circular dichroism spectroscopy; type: nucleic-acid assay
Quadruplex DNA [9] = experiment: Displacement of thiazole orange from c-kit2 G4 quadruplex d(CGGGCGGGCGCTAGGGAGGGT) DNA (unknown origin) assessed as relative affinity by fluorescent intercalator displacement assay; type: nucleic-acid assay; procedure, shortened: as §1
[10] = Stabilization of F-c-kit1-T (unknown origin) assessed as difference in melting temperature t1/2 in presence of d(CGC GAA TTC GCG TIT CGC GAA TTC GCG) DNA hairpin (unknown origin) measured at 1:15 G4 to hairpin DNA ratio by FRET assay
Procedure, shortened: (§4)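 FRET melting of 0.2 μM prefolded FAM/TAMRA dual-labelled c-kit1 G4 in 5 mM K phosphate pH 7.0 with 20 mM KCl. Ligand was added at 2 molar equiv, with unlabelled hairpin competitor at 3 or 10 μM final (15 or 50 equiv relative to G4). FAM emission was read at 520 nm (excitation 492 nm) while heating at 0.2 °C/min over 15–90 °C. ΔT1/2 is relative to no ligand; at least duplicate, averaged.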

[11] = Stabilization of F-c-kit1-T (unknown origin) assessed as difference in melting temperature t1/2 in presence of d(CGC GAA TTC GCG TIT CGC GAA TTC GCG) DNA hairpin (unknown origin) measured at 1:50 G4 to hairpin DNA ratio by FRET assay; procedure, shortened: as §4
Quadruplex DNA [12] = experiment: Stabilization of F-c-kit1-T quadruplex DNA (unknown origin) by measuring difference in melting temperature t1/2 by FRET assay; type: nucleic-acid assay
Procedure, shortened: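 FRET melting of 0.2 μM prefolded FAM/TAMRA-labelled c-kit1 in 5 mM potassium phosphate pH 7.0 with 20 mM KCl, with ligand at 2 molar equiv. Unlabelled hairpin competitor added at 3 or 10 μM (15 or 50 equiv). FAM emission at 520 nm (excitation 492 nm) followed from 15 to 90 °C at 0.2 °C/min. ΔT1/2 versus no ligand. At least duplicate.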

Quadruplex DNA [13] = experiment: Stabilization of G4 quadruplex DNA in human U2OS cells assessed as BG4 foci formation by measuring fold increase in G4 structure at 10 uM by immunofluorescence microscopy; type: cell-based
Procedure, shortened: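 U2OS cells on coverslips treated for […]. Fixed in methanol/acetic acid 3:1, permeabilized with 0.1% Triton X-100, blocked in 2% milk. Stained with 0.5 μg BG4 for 2 h, then anti-FLAG and Alexa Fluor 488 secondary. Signal quantified as fold over untreated.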

U2OS [14] = experiment: Cytotoxicity against human U2OS cells assessed as cell survival preincubated for 24 hrs with compound further incubated for 48 hrs in drug free medium by MTT assay; type: functional, cell-based
Procedure, shortened: (§5)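 Exponentially growing cells seeded and treated 24 h after seeding with increasing concentrations for 24 h. Cells then recovered 48 h in drug-free medium. MTT added for 1 h at 37 °C, formazan dissolved in DMSO, absorbance read at 540 nm. IC50 from linear regression. Means ± SEM of two independent experiments in triplicate.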

[15] = Genotoxicity in mouse MNMCA1 cells assessed as induction of micronuclei formation measured after 24 hrs by DAPI staining based analysis; type: toxicity, cell-based; settings: mnmca1, 24 h
Quadruplex DNA [16] = experiment: Binding affinity toc-myc G4 quadruplex d(TTAGGGTTAGGGTTAGGGTTAGGGTT) DNA (unknown origin) assessed as dissociation constant by Microscale thermophoresis analysis; type: nucleic-acid assay; procedure, shortened: as §2
[17] = Stabilization of d(CGC GAA TTC GCG TIT CGC GAA TTC GCG) DNA hairpin (unknown origin) assessed as thermal stability by measuring difference in melting temperature t1/2 by circular dichroism spectroscopy (reference value: 75.4 +/- 0.2 degC)
Procedure, shortened: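 CD melting of 15 μM annealed hairpin duplex in 5 mM K phosphate pH 7.0 with 20 mM KCl, with or without ligand at 2 molar equiv added to the folded DNA. The signal was followed at 252 nm from 20 to 100 °C at 1 °C/min, with T1/2 taken from a curve fit. ΔT1/2 is relative to DNA alone; duplicate runs, averaged.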

[18] = Cytotoxicity against mouse MNMCA1 cells assessed as cell survival preincubated for 24 hrs with compound further incubated for 48 hrs in drug free medium by MTT assay; type: functional, cell-based; procedure, shortened: as §5
Quadruplex DNA [19] = experiment: Stabilization of c-kit1 G4 quadruplex d(DNA AGGGAGGGCGCTGGGAGGAGGG) DNA (unknown origin) assessed as thermal stability by measuring difference in melting temperature t1/2 by circular dichroism spectroscopy (reference value: 54 +/- 0.5 degC); type: nucleic-acid assay
U2OS [20] = experiment: Induction of DNA damage in human U2OS cells assessed as fold increase in gammaH2AX phosphorylation at […] by measuring fold change at 10 uM incubated for 24 hrs by immunofluorescence microscopy; type: functional; procedure, shortened: as §3
[21] = Genotoxicity in mouse MNMCA1 cells assessed as induction of micronuclei formation at 5 uM incubated for 24 hrs by measuring fold change by DAPI staining based analysis; type: toxicity, cell-based; settings: mnmca1, 24 h

Row | Structure (SMILES) | ΔTm (Quadruplex DNA [3]) [°C] | Kd (Quadruplex DNA [4]) [µM] | ΔTm (Quadruplex DNA [5]) [°C] | EC50 (U2OS [6]) [µM] | Kd (Quadruplex DNA [7]) [µM] | ΔTm (Quadruplex DNA [8]) [°C] | ΔTm [10] [°C] | ΔTm [11] [°C] | ΔTm (Quadruplex DNA [12]) [°C] | IC50 (U2OS [14]) [µM] | Kd (Quadruplex DNA [16]) [µM] | ΔTm [17] [°C] | IC50 [18] [µM] | ΔTm (Quadruplex DNA [19]) [°C] | fold change (FC) (U2OS [20]) | fold change (FC) [21] | other results
1 | Cc1ccc(-c2nc3ccn4c(/C=N/NC(=N)N)c(-c5ccccc5)nc4n3c2/C=N/NC(=N)N)cc1 | 16.9 | 0.04 | > 30 | 46 | 0.03 | 4.8 | 22.2 | 19.2 | 25.4 | 46.8 | 1.5 | 1.3 | 38.5 | 18.2 | – | – | IC50 (Quadruplex DNA [1]): 1.4 µM; IC50 (Quadruplex DNA [2]): 1.6 µM; Activity (MNMCA1): Active; IC50 (Quadruplex DNA [9]): 1.4 µM; fold change (FC) (Quadruplex DNA [13]): 2.4; fold change (FC) [15]: 0.4
2 | N=C(N)N/N=C/c1c(-c2ccccc2)nc2ccn3c(CO)c(-c4ccccc4)nc3n12 | 2.8 | 1.3 | 18.6 | 14 | 2 | 1.8 | 11.1 | 12.1 | 10 | 14.3 | 8 | 2.3 | 35.7 | 9.7 | 2.32 | 2.5 | –
3 | OCc1c(-c2ccccc2)nc2n1ccc1nc(-c3ccccc3)c(/C=N/NC3=NCCN3)n12 | 1.7 | 2.5 | 14.7 | 24 | 8 | 2 | 7.8 | 8.4 | 8 | 24.5 | 37 | 1.3 | 12.1 | 7.1 | 1.55 | 2.5 | –
